Data set [1] is filed under the species Homo sapiens. In words: Binding affinity to c-myc G-quadruplex DNA in BCL2 and MYC translocation-positive human VAL cells assessed as downregulation of MYC protein levels up to 3 uM after 24 hrs by Western blot analysis. A digest of the protocol:
(§1)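 Cell lines treated 24 h with compound up to 3 μM, with untreated and DMSO-treated controls. Lysates (20 μg total protein) probed by Western blot for BCL2 or MYC with antibodies at 1:1000; actin as loading control. Blots representative of triplicate experiments.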
Background: Immunoblotting shows a protein as a band on a membrane.

The species entered for data set [2] is Homo sapiens. The data set is described as follows: Binding affinity to c-myc G-quadruplex DNA in human HT cells assessed as downregulation of MYC protein levels up to 3 uM after 24 hrs by Western blot analysis. In kind it is cell-based. A digest of the protocol:
as §1

Data set [3] is filed under the species Homo sapiens. The data set is described as follows: Binding affinity to BLC2 G-quadruplex DNA in BCL2 translocation-positive human SUDHL4 cells assessed as downregulation of BLC2 mRNA levels at 3 uM after 24 hrs by qPCR method. A digest of the protocol:
(§2)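 DLBCL lines grown in RPMI with 10% FBS (SUDHL4 15% FBS) and penicillin/streptomycin. Cells exposed for 24 h to rising concentrations up to 3 μM; DMSO as vehicle control. Total RNA isolated, target mRNA measured by TaqMan real-time qPCR, normalized to TBP and expressed relative to untreated cells; triplicate experiments, two-tailed t test.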
On the technique in general: In qPCR the cycle at which signal appears reflects the starting amount.

Data set [4] deals with U2932. The data set is described as follows: Antitumor activity against human U2932 cells xenografted in SCID mouse assessed as reduction in tumor burden at 5 to 7.5 mg/kg, ip for 5 days cotreated with 10 mg/kg NSC-59276 measured on day 9 to 15 post first treatment. In kind it is functional, organism-based. A digest of the protocol: (§3)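 U2932 DLBCL cells (10 × 10^6 in 100 μL sterile saline, viability >91%) injected subcutaneously into left flank of SCID mice (6−8 weeks, immunoglobulin ≤20 μg/mL). Mice pair-matched by tumor volume. Drugs given ip daily for 5 days, CPA 30 mg/kg; controls received all diluents. Tumor volume = a2 × b/2 (a smallest, b largest diameter); n = 5−8; Grubbs' test for outliers.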
In general terms: Xenograft models place foreign cells or tissue in a host animal.

The subject of data set [5] is Mus musculus. The data set is described as follows: Toxicity in scid mouse xenografted with human U2932 cells assessed as survival at 10 mg/kg, ip administered for 5 consecutive days cotreated with NSC-59276 and CPA. In kind it is organism-based. To be noted: in vivo. A digest of the protocol:
(§4)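 SCID mice (6−8 weeks, female or male, serum immunoglobulin ≤20 μg/mL by ELISA) implanted subcutaneously in left flank with 10 × 10^6 U2932 cells in 100 μL saline; pair-matched by tumor volume; dosed ip daily for 5 days; controls received all compound diluents; tumor volume a2 × b/2; outliers by Grubbs' test; two-tailed t test with Šidák–Bonferroni correction.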

Data set [6] is filed under the species Homo sapiens. In words: Binding affinity to c-myc G-quadruplex DNA in MYC translocation-positive and BCL2 amplification-positive human U2932 cells assessed as downregulation of MYC mRNA levels up to 3 uM after 24 hrs by qPCR method relative to control. A digest of the protocol: as §2
The species named for data set [7] is Homo sapiens. The data set is described as follows: Stabilization of c-myc G-quadruplex DNA in BCL2 and MYC translocation-positive human VAL cells assessed as potentiation of CPA-induced apoptosis by measuring increase in caspase-3 activity at 3 uM after 24 hrs in presence of NSC-59276 by AFC based fluorescence assay (reference value: 30%).
For data set [8], the system named is Mus musculus. In words: Toxicity in scid mouse xenografted with human U2932 cells assessed as change in body weight at 5 to 7.5 mg/kg, ip administered for 5 consecutive days in presence of CPA. In kind it is organism-based. To be noted: in vivo. A digest of the protocol: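 In the follow-up U2932 subcutaneous xenograft study in SCID mice (pair-matched by tumor volume, n = 5−8), compound at 5 or 7.5 mg/kg was given ip daily for 5 days with 30 mg/kg cyclophosphamide and 10 mg/kg BCL2 i-motif ligand. Diluent was given in place of any absent agent. Body weight and survival were followed.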

Data set [9] concerns Mus musculus. In words: Reduction in Myc mRNA level in tumor of SCID mouse xenografted with human U2932 cells at 5 to 7.5 mg/kg, ip administered for 5 consecutive days cotreated with CPA and NSC-59276 by qPCR method. In kind it is functional, organism-based. A digest of the protocol: (§5)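 Tumors from U2932 xenograft SCID mice given ip treatment daily for 5 days were harvested. Total RNA was taken from the same tumor preparations used for protein lysates, and MYC or BCL2 mRNA was quantified by TaqMan qPCR normalized to TBP. Comparisons were made with diluent-treated mice or CPA-only mice.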

The species entered for data set [10] is Homo sapiens. The data set is described as follows: Stabilization of c-myc G-quadruplex DNA in BCL2 translocation-positive human SUDHL4 cells assessed as potentiation of CPA-induced apoptosis by measuring increase in caspase-3 activity at 3 uM after 24 hrs in presence of NSC-59276 by AFC based fluorescence assay (reference value: 30%).
Data set [11] relates to U2932. In words: Potentiation of CPA-induced antitumor activity against human U2932 cells xenografted in SCID mouse assessed as reduction in tumor burden AUC at 5 to 7.5 mg/kg, ip for 5 days cotreated with 10 mg/kg NSC-59276 measured on day 9 to 15 post first treatment. In kind it is functional, organism-based. A digest of the protocol:
as §3

The species entered for data set [12] is Homo sapiens. The data set is described as follows: Binding affinity to BLC2 i-motif promoter DNA in MYC translocation-positive and BCL2 amplification-positive human U2932 cells assessed as downregulation of BLC2 mRNA levels up to 3 uM after 24 hrs by qPCR method. A digest of the protocol: as §2
Data set [13] relates to Mus musculus. The data set is described as follows: Toxicity in scid mouse xenografted with human U2932 cells assessed as survival at 5 mg/kg, ip administered for 5 consecutive days cotreated with NSC-59276 and CPA. In kind it is organism-based. The following applies: in vivo. A digest of the protocol:
as §4

The species named for data set [14] is Homo sapiens. The data set is described as follows: Binding affinity to c-myc G-quadruplex DNA in human HT cells assessed as downregulation of MYC mRNA levels at 0.25 to 3 uM after 6 hrs by qPCR method. It counts as cell-based.
The test system of data set [15] is U2932. The data set is described as follows: Potentiation of CPA-induced antitumor activity against human U2932 cells xenografted in SCID mouse assessed as tumor growth inhibition at 7.5 mg/kg, ip for 5 days cotreated with 10 mg/kg NSC-59276 measured on day 15 post first treatment (reference value: 44%). In kind it is functional. A digest of the protocol:
as §3

Data set [16] concerns U2932. The data set is described as follows: Potentiation of CPA-induced antitumor activity against human U2932 cells xenografted in SCID mouse assessed as reduction in tumor burden at 5 mg/kg, ip administered for 5 consecutive days measured up to 10 days post first treatement. It counts as functional, organism-based. A digest of the protocol:
(§6)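 SCID mice bearing subcutaneous left-flank U2932 xenografts (10 × 10^6 cells in saline), pair-matched by tumor volume. Test agent given ip daily for 5 days with 50 mg/kg CPA; diluent-treated and CPA-alone controls. Tumor volume estimated as a2 × b/2 from smallest and largest diameters. Grubbs' test for outliers; two-tailed Student's t test.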

Data set [17] concerns Mus musculus. The data set is described as follows: Reduction in Myc mRNA level in SCID mouse xenografted with human U2932 cells at 2.5 to 5 mg/kg, ip administered for 5 consecutive days cotreated with CPA by qPCR method. In kind it is functional, organism-based. A digest of the protocol: as §5
The subject of data set [18] is U2932. The data set is described as follows: Potentiation of CPA-induced antitumor activity against human U2932 cells xenografted in SCID mouse assessed as reduction in tumor burden at 2.5 mg/kg, ip administered for 5 consecutive days measured up to 10 days post first treatement. It counts as functional, organism-based. A digest of the protocol:
as §6

Data set [19] deals with Mus musculus. In words: Reduction in Bcl2 mRNA level in tumor of SCID mouse xenografted with human U2932 cells at 5 to 7.5 mg/kg, ip administered for 5 consecutive days cotreated with CPA and NSC-59276 by qPCR method. In kind it is functional, organism-based. A digest of the protocol:
as §5

The source made the active and inactive calls. The calls are words filed in the database; no cut-off is given here. Bounds are passed on as bounds.

The TGI is how far tumour growth fell short of that in controls.

`Cc1c2ccncc2c(C)c2c1[nH]c1ccc(OCCN(C)C)cc12.Cl.Cl`: the result in the data set listed under Homo sapiens [1], in the data set filed under Homo sapiens [2], in the data set listed under Homo sapiens [3], with Mus musculus [9], in the data set on U2932 [11] and in the data set filed under Homo sapiens [14] was Active. For the same compound, the outcome with U2932 [16], in the data set on Mus musculus [17], in the data set on U2932 [18] and with Mus musculus [19] was Active. Further, the result in the data set with U2932 [4] and in the data set listed under Homo sapiens [12] was inactive. Also, the Activity result is “Toxic” with Mus musculus [5]; less than 90% in the data set filed under Homo sapiens [6]; 100% in the data set listed under Homo sapiens [7]; “Non-Toxic” with Mus musculus [8]; 100% in the data set filed under Homo sapiens [10]; “Non-Toxic” in the data set with Mus musculus [13]. For the same compound, in the data set on U2932 [15], the inhibition of tumour growth (TGI) was 37%.

(Values after ChEMBL document CHEMBL4038303, “Simultaneous Drug Targeting of the Promoter MYC G-Quadruplex and BCL2 i-Motif in Diffuse Large B-Cell Lymphoma Delays Tumor Growth” (J Med Chem, 2017).)
